This passage reports IC50 and Ratio IC50 results from ChEMBL document CHEMBL3352396, “Zwitterionic pyrimidinium adducts as antioxidants with therapeutic potential as nitric oxide scavenger” (Eur J Med Chem, 2014).

One assay in a line: Nitric oxide scavenging activity by naphthylethylenediamine dihydrochloride based Griesse-Ilosavay method. In a few lines:
(§1)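 Modified Griess-Ilosavay assay. Test sample in DMSO was mixed with potassium phosphate buffer (10 mM, pH 7.4) and sodium nitroprusside (10 mM stock), then incubated at 25 °C for 150 min to form nitrite. Sulphanilic acid reagent (0.33%) and N-(1-naphthyl)ethylenediamine dihydrochloride (0.1% w/v) were added, and the mixture stood 1–2 min. Absorbance was read at 546 nm against a blank. Ascorbic acid was the positive control and DMSO the blank. IC50 was obtained by […].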
Usually IC50 stands for the concentration that inhibits the measured activity by half. Lower therefore signals inhibition by little substance. `O=c1[nH]c(O)c(C(c2ccc(Cl)cc2)c2c(O)[nH]c(=O)[nH]c2=O)c(=O)[nH]1` displayed an IC50 of 304 µM.

In turn, `Cc1ccc(C(c2c(O)[nH]c(=O)[nH]c2=O)c2c(O)[nH]c(=O)[nH]c2=O)cc1` had an IC50 of 377 µM.

Molecule `Cc1cccc(C(c2c(O)n(C)c(=O)n(C)c2=O)c2c(O)n(C)c(=O)n(C)c2=O)c1` came in with a concentration for half-maximal inhibition (IC50) of 174 µM. Still for that read-out and setting: with `O=Cc1ccc(C(c2c(O)[nH]c(=O)[nH]c2=O)c2c(O)[nH]c(=O)[nH]c2=O)cc1` the figure was 330 µM; with `Cn1c(O)c(C(c2ccc(Cl)cc2)c2c(O)n(C)c(=O)n(C)c2=O)c(=O)n(C)c1=O`, 75 µM; with `Cn1c(O)c(C(C2=C(O)CC(C)(C)CC2=O)c2ccc([N+](=O)[O-])cc2)c(=O)n(C)c1=O` (centres undefined), 466 µM. With `Cn1c(O)c(C(c2ccc(C=O)cc2)c2c(O)n(C)c(=O)n(C)c2=O)c(=O)n(C)c1=O`, it took 113 µM to reach half-maximal inhibition (IC50).

`Cn1c(O)c(C(c2ccc(O)cc2)c2c(O)n(C)c(=O)n(C)c2=O)c(=O)n(C)c1=O` showed an IC50 of 310 µM. Same read-out and setting: with `COc1ccc(C(c2c(O)[nH]c(=O)[nH]c2=O)c2c(O)[nH]c(=O)[nH]c2=O)cc1` the figure was 206 µM; with `Cn1c(O)c(C(C2=C(O)CC(C)(C)CC2=O)c2ccc(C=O)cc2)c(=O)n(C)c1=O` (centres undefined), 380 µM; with `O=C1O[C@H]([C@@H](O)CO)C(O)=C1O` [ASCORBIC ACID], 618 µM. On the same count and under the same terms, with `O=c1[nH]c(O)c(C(c2ccc3ccccc3c2)c2c(O)[nH]c(=O)[nH]c2=O)c(=O)[nH]1` the figure was 308 µM. For `Cc1ccc(C(C2=C(O)CC(C)(C)CC2=O)c2c(O)[nH]c(=O)[nH]c2=O)cc1` (centres undefined), it took 432 µM to reach half-maximal inhibition (IC50). On the same count and under the same terms, with `CC1(C)CC(=O)C(C(c2ccccc2)c2c(O)[nH]c(=O)[nH]c2=O)=C(O)C1` (centres undefined) the figure was 361 µM; with `Cn1c(O)c(C(C2=C(O)CC(C)(C)CC2=O)c2ccc(Cl)cc2Cl)c(=O)n(C)c1=O` (centres undefined), 175 µM.

As for `Cn1c(O)c(C(c2ccc3ccccc3c2)c2c(O)n(C)c(=O)n(C)c2=O)c(=O)n(C)c1=O`, the IC50 was determined as 79.1 µM. The molecule `Cn1c(O)c(C(c2cccc(Br)c2)c2c(O)n(C)c(=O)n(C)c2=O)c(=O)n(C)c1=O` had an IC50 of 70.1 µM. Same read-out and setting: with `COc1ccc(C(c2c(O)n(C)c(=O)n(C)c2=O)c2c(O)n(C)c(=O)n(C)c2=O)cc1` the figure was 234 µM; with `CC1(C)CC(=O)C(C(C2=C(O)CC(C)(C)CC2=O)c2ccc([N+](=O)[O-])cc2)=C(O)C1`, 281 µM; with `Cn1c(O)c(C(C2=C(O)CC(C)(C)CC2=O)c2ccccc2)c(=O)n(C)c1=O` (centres undefined), 290 µM. On the same count and under the same terms, for `CC1(C)CC(=O)C(C(c2ccc(C=O)cc2)c2c(O)[nH]c(=O)[nH]c2=O)=C(O)C1` (centres undefined) the value was 439 µM; for `Cc1ccc(C(c2c(O)n(C)c(=O)n(C)c2=O)c2c(O)n(C)c(=O)n(C)c2=O)cc1`, 230 µM; for `Cn1c(O)c(C(c2ccc([N+](=O)[O-])cc2)c2c(O)n(C)c(=O)n(C)c2=O)c(=O)n(C)c1=O`, 69 µM.

The nature of a further assay: Nitric oxide scavenging activity by naphthylethylenediamine dihydrochloride based Griesse-Ilosavay method relative to ascorbic acid. Put shortly: as §1
As to `Cn1c(O)c(C(C2=C(O)CC(C)(C)CC2=O)c2ccc(Cl)cc2Cl)c(=O)n(C)c1=O` (centres undefined), the Ratio IC50 worked out at 500.
